The values below come from article PMC11792500 (RSC Advances, 2025).

In one series the test system is HCT-116 (colon cancer). Nature of the series: MTT cytotoxicity assay, HCT-116 colon cancer cells. Format: cell-based, human. To be noted: read-out: IC50 against HCT-116. A digest of the protocol:
(§1)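 Cells (HCT116 or normal dermal fibroblasts) were obtained from ATCC, seeded per doubling time, and grown in RPMI at 37 °C, humidified 5% CO₂. After 48 h exposure to increasing test compound concentrations, MTT at 5 mg ml⁻¹ working concentration was added for 3 h in the dark, followed by DMSO solubilisation with shaking. OD was read at 570/630 nm, viability expressed as treated/untreated × 100, and IC50 ±SD reported from duplicate wells, ≥3 independent runs.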
(In general: Tetrazolium dyes change colour on reduction, which living cells bring about.)

Another series deals with A549 (lung cancer). Kind of series: MTT cytotoxicity assay, A549 lung cancer cells. The series is classed as cell-based, human. Conditions: for IC50: read-out: IC50 against A549; for lipophilic efficiency (LLE): from cytotoxicity IC50 at A549, DataWarrior. A digest of the protocol:
(§2)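 Cells from ATCC, seeded at densities set by doubling time and kept in RPMI at 37 °C, 5% CO₂. They were exposed to increasing concentrations for 48 h. MTT at 5 mg ml⁻¹ working concentration was added for 3 h in the dark, and crystals were dissolved in DMSO. […] LLE was estimated from these IC50 values and compound physicochemical properties.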

In series [1] the test system is normal dermal fibroblast cells. Nature of the series: MTT cytotoxicity assay, normal fibroblasts. The series is classed as cell-based. Conditions: 48 h, read-out: IC50 against normal fibroblasts. In short, it runs like this: as §1
Another series has as its target EGFR kinase (Homo sapiens, UniProt P00533). Kind of series: EGFR kinase inhibition. The series is classed as biochemical. Conditions: three independent replicates.
A further series relates to T47-D (breast cancer). Nature of the series: MTT cytotoxicity assay, T47-D breast cancer cells. Format: cell-based, human. To be noted: for IC50: read-out: IC50 against T47-D, MTT, 48 h treatment, ±SD, n = 9; for lipophilic efficiency (LLE): from cytotoxicity IC50 at T47-D (printed H47-D), DataWarrior. A digest of the protocol:
as §2

The test system of the next series is A549 cell migration. Nature of the series: Wound healing. Conditions: A549 cells, 24 h, control 0%; for inhibition of cell migration at IC50: compound at IC50 concentration; for inhibition of cell migration at Sub IC50: compound at sub-IC50 concentration. The series is classed as cell-based, human. A digest of the protocol:
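A549 cells were seeded at 35 000 per culture insert and grown 24 h. Proliferation was blocked with 10 μg ml⁻¹ mitomycin C for 2 h, then cells were washed three times. Cells were exposed to two test concentrations (full and sub-level) and the wound imaged at 0 and 24 h. Wound width was measured, and migration inhibition expressed against the untreated control (0%).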

Where [2] appears, read: MTT, 48 h treatment, ±SD, n = 9.

As a reminder, the IC50 is the point on the concentration scale where inhibition reaches its midpoint.

Like-named read-outs stand apart in the source and are kept apart here.

EGFR kinase, sequence (P00533 25-1210): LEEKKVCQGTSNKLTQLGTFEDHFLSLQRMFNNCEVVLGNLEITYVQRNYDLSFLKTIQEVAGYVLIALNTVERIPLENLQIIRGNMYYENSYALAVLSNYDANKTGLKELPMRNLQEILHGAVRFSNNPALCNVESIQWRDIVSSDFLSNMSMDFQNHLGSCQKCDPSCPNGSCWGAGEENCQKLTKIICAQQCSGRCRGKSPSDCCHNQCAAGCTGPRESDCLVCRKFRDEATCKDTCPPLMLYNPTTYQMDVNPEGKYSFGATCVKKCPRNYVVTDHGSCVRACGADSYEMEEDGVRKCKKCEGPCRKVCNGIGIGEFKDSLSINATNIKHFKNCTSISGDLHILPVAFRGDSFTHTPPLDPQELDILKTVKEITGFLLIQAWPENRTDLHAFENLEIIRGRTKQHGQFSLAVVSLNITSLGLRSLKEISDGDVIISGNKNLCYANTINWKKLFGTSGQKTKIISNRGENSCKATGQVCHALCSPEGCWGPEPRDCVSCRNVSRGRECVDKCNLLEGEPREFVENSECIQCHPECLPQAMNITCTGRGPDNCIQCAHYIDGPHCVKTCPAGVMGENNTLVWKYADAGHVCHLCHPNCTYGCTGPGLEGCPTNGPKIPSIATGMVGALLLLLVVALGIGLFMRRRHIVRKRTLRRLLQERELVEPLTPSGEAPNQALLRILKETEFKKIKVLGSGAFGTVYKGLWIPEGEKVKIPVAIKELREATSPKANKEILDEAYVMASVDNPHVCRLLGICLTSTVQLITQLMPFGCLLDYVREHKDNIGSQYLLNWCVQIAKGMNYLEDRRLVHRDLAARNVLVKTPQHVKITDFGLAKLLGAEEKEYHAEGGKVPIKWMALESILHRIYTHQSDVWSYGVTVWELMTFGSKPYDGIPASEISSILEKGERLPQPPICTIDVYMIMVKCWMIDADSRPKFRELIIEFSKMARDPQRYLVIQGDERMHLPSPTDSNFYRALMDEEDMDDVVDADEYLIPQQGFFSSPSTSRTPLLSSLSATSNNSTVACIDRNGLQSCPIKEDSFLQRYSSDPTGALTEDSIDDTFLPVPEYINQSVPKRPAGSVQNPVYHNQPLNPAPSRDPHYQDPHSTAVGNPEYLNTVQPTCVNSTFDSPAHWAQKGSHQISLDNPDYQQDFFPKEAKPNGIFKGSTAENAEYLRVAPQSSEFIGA

Consider `O=c1[nH]cc(F)c(=O)[nH]1` [5-FU, reference compound], for which the IC50 in the series on HCT-116 (colon cancer) (setting [2]) was determined as 11 ± 0.7 µM.
On to `C#CCOc1ccc(/C=N\NC(=O)c2ccccc2)cc1` [7a, (Z)-N′-(4-(prop-2-yn-1-yloxy)benzylidene)benzohydrazide], for which the IC50 is 200 ± 4 µM in the series on A549 (lung cancer) (Homo sapiens, A549, 48 h); more than 500 µM in series [1]; 237 ± 6 µM in the series on HCT-116 (colon cancer) (Homo sapiens, HCT-116, 48 h).
The corresponding values for `C#CCOc1ccc(/C=N\Nc2ccc([N+](=O)[O-])cc2[N+](=O)[O-])cc1` [7c, (Z)-1-(2,4-dinitrophenyl)-2-(4-(prop-2-yn-1-yloxy)benzylidene)hydrazine] are 156 ± 4 µM, more than 500 µM and 209 ± 5 µM.
The corresponding values for `C#CCOc1ccc(/C=N\NC(N)=S)cc1` [7d, (Z)-2-(4-(prop-2-yn-1-yloxy)benzylidene)hydrazine-1-carbothioamide] are 128 ± 5 µM, more than 500 µM and 261 ± 6 µM.
Regarding `O=C(Cn1cc(COc2ccc(/C=N/NC(=O)c3ccccc3)cc2)nn1)Nc1nc2ccccc2s1` [8a, (E)-N-(benzo[d]thiazol-2-yl)-2-(4-((4-((2-benzoylhydrazono)-methyl)phenoxy)methyl)-1H-1,2,3-triazol-1-yl)acetamide], the “% of EGFR inhibition” value at EGFR kinase was 98.5 ± 3.1%. Also, the IC50 in the series with T47-D (breast cancer) was 17 ± 1 µM; in the series with A549 (lung cancer) (Homo sapiens, A549, 48 h) it was 18 ± 1 µM; in series [1], more than 500 µM; in the series on HCT-116 (colon cancer) (Homo sapiens, HCT-116, 48 h) it was 84 ± 3 µM. Moreover, the “inhibition of cell migration at IC50” value in the series with A549 cell migration is 92.4%. For the same compound, in the series on A549 cell migration, the “inhibition of cell migration at Sub IC50” value is 44.8%.
`Cc1ccc2nc(NC(=O)Cn3cc(COc4ccc(/C=N/NC(=O)c5ccccc5)cc4)nn3)sc2c1` [8b, (E)-2-(4-((4-((2-benzoylhydrazono)methyl)phenoxy)methyl)-1H-1,2,3-triazol-1-yl)-N-(6-methylbenzo[d]thiazol-2-yl)acetamide]: the “% of EGFR inhibition” value at EGFR kinase was 96.8 ± 2.1%. The IC50 in the series with T47-D (breast cancer) is 13 ± 1 µM; in the series on A549 (lung cancer) (Homo sapiens, A549, 48 h), 21 ± 1 µM; in series [1] it was more than 500 µM; with HCT-116 (colon cancer) (Homo sapiens, HCT-116, 48 h), 94 ± 1 µM. In addition, the “inhibition of cell migration at IC50” value with A549 cell migration was 78.9%. The “inhibition of cell migration at Sub IC50” value in the series on A549 cell migration was determined as 49.8%.
With `CS(=O)(=O)c1ccc2nc(NC(=O)Cn3cc(COc4ccc(/C=N/NC(=O)c5ccccc5)cc4)nn3)sc2c1` [8c, (E)-2-(4-((4-((2-benzoylhydrazono)methyl)phenoxy)methyl)-1H-1,2,3-triazol-1-yl)-N-(6-(methylsulfonyl)benzo[d]thiazol-2-yl)acetamide], the “% of EGFR inhibition” value at EGFR kinase is reported as 92.3 ± 3.1%. Further, the “lipophilic efficiency (LLE)” value came to 1.93 in the series on T47-D (breast cancer) and 1.84 in the series on A549 (lung cancer). The concentration for half-maximal inhibition (IC50) with A549 (lung cancer) (Homo sapiens, A549, 48 h) was 25 ± 1 µM; in series [1], more than 500 µM; with HCT-116 (colon cancer) (Homo sapiens, HCT-116, 48 h) it was 48 ± 2 µM.
As to `O=C(Cn1cc(COc2ccc(/C=N/NC(=O)c3ccncc3)cc2)nn1)Nc1nc2ccccc2s1` [8d, (E)-N-(benzo[d]thiazol-2-yl)-2-(4-((4-((2-isonicotinoylhydrazono)methyl)phenoxy)methyl)-1H-1,2,3-triazol-1-yl)acetamide], the IC50 with A549 (lung cancer) (Homo sapiens, A549, 48 h) is 38 ± 2 µM; in series [1], more than 500 µM; with HCT-116 (colon cancer) (Homo sapiens, HCT-116, 48 h), 100 ± 2 µM.
`Cc1ccc2nc(NC(=O)Cn3cc(COc4ccc(/C=N/NC(=O)c5ccncc5)cc4)nn3)sc2c1` [8e, (E)-2-(4-((4-((2-isonicotinoylhydrazono)methyl)phenoxy)methyl)-1H-1,2,3-triazol-1-yl)-N-(6-methylbenzo[d]thiazol-2-yl)acetamide]: the IC50 in the series with A549 (lung cancer) (Homo sapiens, A549, 48 h) was 92 ± 2 µM; in series [1] it was more than 500 µM; in the series with HCT-116 (colon cancer) (Homo sapiens, HCT-116, 48 h), 207 ± 5 µM.
`CS(=O)(=O)c1ccc2nc(NC(=O)Cn3cc(COc4ccc(/C=N/NC(=O)c5ccncc5)cc4)nn3)sc2c1` [8f, (E)-2-(4-((4-((2-isonicotinoylhydrazono)methyl)phenoxy)methyl)-1H-1,2,3-triazol-1-yl)-N-(6-(methylsulfonyl)benzo[d]thiazol-2-yl)acetamide]: the figures for the “lipophilic efficiency (LLE)” value with T47-D (breast cancer) and in the series with A549 (lung cancer) were 2.58 and 2.66, respectively. In addition, the IC50 in the series on A549 (lung cancer) (Homo sapiens, A549, 48 h) was 38 ± 2 µM; in series [1], more than 500 µM; in the series on HCT-116 (colon cancer) (Homo sapiens, HCT-116, 48 h), 149 ± 3 µM.
`O=C(Cn1cc(COc2ccc(/C=N\Nc3ccc([N+](=O)[O-])cc3[N+](=O)[O-])cc2)nn1)Nc1nc2ccccc2s1` [8g, (Z)-N-(benzo[d]thiazol-2-yl)-2-(4-((4-((2-(2,4-dinitrophenyl)hydrazono)methyl)phenoxy)methyl)-1H-1,2,3-triazol-1-yl)acetamide]: the IC50 in the series with A549 (lung cancer) (Homo sapiens, A549, 48 h) is 103 ± 5 µM; in series [1], more than 500 µM; in the series with HCT-116 (colon cancer) (Homo sapiens, HCT-116, 48 h) it was 109 ± 3 µM.
Take `CS(=O)(=O)c1ccc2nc(NC(=O)Cn3cc(COc4ccc(/C=N\Nc5ccc([N+](=O)[O-])cc5[N+](=O)[O-])cc4)nn3)sc2c1` [8i, (Z)-2-(4-((4-((2-(2,4-dinitrophenyl)hydrazono)methyl)phenoxy)methyl)-1H-1,2,3-triazol-1-yl)-N-(6-(methylsulfonyl)benzo[d]thiazol-2-yl)acetamide]: the “lipophilic efficiency (LLE)” value was determined as 1.52 with T47-D (breast cancer) and 1.50 in the series with A549 (lung cancer). For the same compound, the IC50 in the series on A549 (lung cancer) (Homo sapiens, A549, 48 h) is 89 ± 4 µM; in series [1], more than 500 µM; with HCT-116 (colon cancer) (Homo sapiens, HCT-116, 48 h), 162 ± 5 µM.
Turning to `NC(=S)N/N=C\c1ccc(OCc2cn(CC(=O)Nc3nc4ccccc4s3)nn2)cc1` [8j, (Z)-N-(benzo[d]thiazol-2-yl)-2-(4-((4-((2-carbamothioylhydrazono)methyl)phenoxy)methyl)-1H-1,2,3-triazol-1-yl)acetamide], the “lipophilic efficiency (LLE)” value with T47-D (breast cancer) amounted to 1.81; with A549 (lung cancer), 1.82. For the same compound, the half-maximal inhibitory concentration (IC50) in the series with A549 (lung cancer) (Homo sapiens, A549, 48 h) is 63 ± 2 µM; in series [1] it was more than 500 µM; with HCT-116 (colon cancer) (Homo sapiens, HCT-116, 48 h) it was 190 ± 4 µM.
Turning to `Cc1ccc2nc(NC(=O)Cn3cc(COc4ccc(/C=N\NC(N)=S)cc4)nn3)sc2c1` [8k, (Z)-2-(4-((4-((2-carbamothioylhydrazono)methyl)phenoxy)methyl)-1H-1,2,3-triazol-1-yl)-N-(6-methylbenzo[d]thiazol-2-yl)acetamide], the IC50 in the series on A549 (lung cancer) (Homo sapiens, A549, 48 h) was 138 ± 4 µM; in series [1], more than 500 µM; with HCT-116 (colon cancer) (Homo sapiens, HCT-116, 48 h), 170 ± 7 µM.
In the case of `CS(=O)(=O)c1ccc2nc(NC(=O)Cn3cc(COc4ccc(/C=N\NC(N)=S)cc4)nn3)sc2c1` [8l, (Z)-2-(4-((4-((2-carbamothioylhydrazono)methyl)phenoxy)methyl)-1H-1,2,3-triazol-1-yl)-N-(6-(methylsulfonyl)benzo[d]thiazol-2-yl)acetamide], the IC50 in the series on A549 (lung cancer) (Homo sapiens, A549, 48 h) is 142 ± 3 µM; in series [1], more than 500 µM; with HCT-116 (colon cancer) (Homo sapiens, HCT-116, 48 h), 180 ± 4 µM.
As for `N.N.[Cl][Pt][Cl]` [Cisplatin, reference compound], the IC50 with A549 (lung cancer) (setting [2]) was found to be 22 ± 1 µM.
